# Experimental data reported in ChEMBL document CHEMBL2440024, “Design, Synthesis, and Biological Evaluation of Novel Conformationally Constrained Inhibitors Targeting EGFR” (ACS Med Chem Lett, 2013).
# Active and inactive are the calls of the source. The calls are words filed in the database; no cut-off is given here.
# Columns and labels:
# [1] = target: T1, Epidermal growth factor receptor (Homo sapiens, UniProt P00533); assay: Ratio of IC50 for wild type EGFR in human A431 cells to IC50 for wild type EGFR (unknown origin); assay type: cell-based; details: A-431
# T1 sequence (P00533 whole entry): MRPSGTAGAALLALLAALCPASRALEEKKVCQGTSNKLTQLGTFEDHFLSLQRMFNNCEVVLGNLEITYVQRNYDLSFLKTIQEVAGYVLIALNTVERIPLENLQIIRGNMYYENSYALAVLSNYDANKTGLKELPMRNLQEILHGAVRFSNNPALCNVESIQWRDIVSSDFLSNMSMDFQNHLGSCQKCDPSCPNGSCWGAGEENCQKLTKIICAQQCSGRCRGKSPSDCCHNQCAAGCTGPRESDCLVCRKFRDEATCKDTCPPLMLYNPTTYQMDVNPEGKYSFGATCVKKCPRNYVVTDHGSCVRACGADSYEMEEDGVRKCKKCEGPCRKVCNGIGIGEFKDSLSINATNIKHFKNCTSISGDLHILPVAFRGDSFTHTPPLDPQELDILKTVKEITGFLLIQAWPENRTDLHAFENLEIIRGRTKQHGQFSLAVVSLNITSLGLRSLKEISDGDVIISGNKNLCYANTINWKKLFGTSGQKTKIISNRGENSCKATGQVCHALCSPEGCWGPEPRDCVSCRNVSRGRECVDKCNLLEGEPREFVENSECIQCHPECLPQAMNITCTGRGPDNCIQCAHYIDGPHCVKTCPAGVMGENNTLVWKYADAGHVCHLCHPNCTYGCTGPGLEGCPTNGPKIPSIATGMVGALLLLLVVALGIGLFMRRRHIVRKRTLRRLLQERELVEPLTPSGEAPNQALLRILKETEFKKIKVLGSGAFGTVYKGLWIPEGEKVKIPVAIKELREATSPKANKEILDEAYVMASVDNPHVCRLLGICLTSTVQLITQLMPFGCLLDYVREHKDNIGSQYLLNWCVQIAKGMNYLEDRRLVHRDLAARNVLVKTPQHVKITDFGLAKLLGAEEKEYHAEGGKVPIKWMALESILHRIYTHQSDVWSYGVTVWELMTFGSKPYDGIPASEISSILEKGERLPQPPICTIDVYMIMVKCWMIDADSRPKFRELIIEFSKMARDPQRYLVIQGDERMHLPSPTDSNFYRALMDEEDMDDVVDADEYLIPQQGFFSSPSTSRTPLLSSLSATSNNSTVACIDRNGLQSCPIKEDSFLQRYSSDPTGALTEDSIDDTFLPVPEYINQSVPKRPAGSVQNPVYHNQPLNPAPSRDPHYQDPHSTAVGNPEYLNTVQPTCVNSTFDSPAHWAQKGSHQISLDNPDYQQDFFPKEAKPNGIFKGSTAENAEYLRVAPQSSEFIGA
# [2] = target: T1, Epidermal growth factor receptor; assay: Inhibition of wild type EGFR (unknown origin) incubated for 5 mins prior to ATP addition measured after 30 mins by HTRF method
# [3] = system: Epidermal growth factor receptor (Homo sapiens), P00533 [T790M]; assay: Inhibition of EGFR T790M mutant (unknown origin) incubated for 5 mins prior to ATP addition measured after 30 mins by HTRF method; assay type: protein assay
# Chain of Epidermal growth factor receptor (Homo sapiens), P00533 [T790M] (P00533 whole entry T790M): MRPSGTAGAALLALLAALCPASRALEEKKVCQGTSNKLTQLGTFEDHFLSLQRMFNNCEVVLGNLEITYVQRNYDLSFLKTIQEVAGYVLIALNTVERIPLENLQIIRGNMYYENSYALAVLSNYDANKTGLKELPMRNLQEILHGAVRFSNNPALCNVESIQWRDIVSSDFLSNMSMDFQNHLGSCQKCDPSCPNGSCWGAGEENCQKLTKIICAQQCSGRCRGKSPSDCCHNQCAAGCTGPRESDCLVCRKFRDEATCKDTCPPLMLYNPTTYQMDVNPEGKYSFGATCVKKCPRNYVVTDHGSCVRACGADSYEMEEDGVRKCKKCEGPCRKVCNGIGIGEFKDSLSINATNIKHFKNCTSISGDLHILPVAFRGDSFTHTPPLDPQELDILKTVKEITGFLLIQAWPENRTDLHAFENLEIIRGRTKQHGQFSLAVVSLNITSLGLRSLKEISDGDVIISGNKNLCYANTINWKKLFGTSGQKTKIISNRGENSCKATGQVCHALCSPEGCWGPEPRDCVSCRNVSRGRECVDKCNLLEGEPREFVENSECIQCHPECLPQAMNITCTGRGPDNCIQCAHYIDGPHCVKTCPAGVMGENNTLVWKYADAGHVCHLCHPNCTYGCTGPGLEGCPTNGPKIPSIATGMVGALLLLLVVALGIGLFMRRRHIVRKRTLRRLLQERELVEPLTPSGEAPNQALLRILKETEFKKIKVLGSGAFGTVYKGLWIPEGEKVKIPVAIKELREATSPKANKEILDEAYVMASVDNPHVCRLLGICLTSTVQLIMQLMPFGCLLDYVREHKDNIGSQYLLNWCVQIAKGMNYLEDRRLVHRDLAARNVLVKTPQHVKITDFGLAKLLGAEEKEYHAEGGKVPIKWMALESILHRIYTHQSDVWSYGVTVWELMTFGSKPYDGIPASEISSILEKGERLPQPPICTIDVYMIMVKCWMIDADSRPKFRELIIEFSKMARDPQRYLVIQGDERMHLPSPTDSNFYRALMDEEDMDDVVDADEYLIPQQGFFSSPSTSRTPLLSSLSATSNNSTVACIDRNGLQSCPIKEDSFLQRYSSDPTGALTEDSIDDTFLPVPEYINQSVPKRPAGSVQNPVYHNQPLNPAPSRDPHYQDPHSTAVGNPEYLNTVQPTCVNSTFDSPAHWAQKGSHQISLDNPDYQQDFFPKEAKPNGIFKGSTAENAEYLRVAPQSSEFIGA
# [4] = target: Cytochrome P450 3A4 (Homo sapiens, UniProt P08684); assay: Inhibition of human recombinant CYP3A4 after 20 mins by LC/MS/MS analysis; assay type: ADME
# Chain of Cytochrome P450 3A4 (P08684 whole entry): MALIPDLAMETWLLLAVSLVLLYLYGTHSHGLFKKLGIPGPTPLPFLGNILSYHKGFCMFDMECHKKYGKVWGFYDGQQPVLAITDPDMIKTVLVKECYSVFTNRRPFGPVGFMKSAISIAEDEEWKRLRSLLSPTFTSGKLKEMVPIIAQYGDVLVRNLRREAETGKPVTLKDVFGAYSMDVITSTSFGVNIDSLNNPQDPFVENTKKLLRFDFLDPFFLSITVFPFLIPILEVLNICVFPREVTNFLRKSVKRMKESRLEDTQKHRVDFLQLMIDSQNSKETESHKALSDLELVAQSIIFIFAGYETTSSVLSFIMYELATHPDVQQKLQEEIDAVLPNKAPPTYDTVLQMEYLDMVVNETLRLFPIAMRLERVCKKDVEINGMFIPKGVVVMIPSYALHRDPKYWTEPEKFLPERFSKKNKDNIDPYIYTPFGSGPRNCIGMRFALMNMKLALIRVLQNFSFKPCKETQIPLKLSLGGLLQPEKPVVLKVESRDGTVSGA
# [5] = target: Cytochrome P450 2C9 (Homo sapiens, UniProt P11712); assay: Inhibition of human recombinant CYP2C9 after 20 mins by LC/MS/MS analysis; assay type: ADME
# Chain of Cytochrome P450 2C9 (P11712 whole entry): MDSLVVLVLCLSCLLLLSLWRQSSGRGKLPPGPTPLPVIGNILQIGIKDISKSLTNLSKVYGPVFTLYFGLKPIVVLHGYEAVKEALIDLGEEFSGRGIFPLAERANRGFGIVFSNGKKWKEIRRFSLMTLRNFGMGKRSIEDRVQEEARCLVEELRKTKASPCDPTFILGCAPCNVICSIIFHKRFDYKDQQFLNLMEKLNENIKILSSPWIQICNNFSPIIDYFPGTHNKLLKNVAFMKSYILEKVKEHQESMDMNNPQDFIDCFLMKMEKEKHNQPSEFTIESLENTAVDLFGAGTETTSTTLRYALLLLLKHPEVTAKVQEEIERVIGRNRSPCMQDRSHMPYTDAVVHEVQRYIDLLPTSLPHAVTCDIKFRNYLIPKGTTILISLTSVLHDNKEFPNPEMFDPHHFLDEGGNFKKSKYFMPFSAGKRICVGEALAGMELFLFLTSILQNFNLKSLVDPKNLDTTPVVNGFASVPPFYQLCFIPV
# [6] = target: Cytochrome P450 2D6 (Homo sapiens, UniProt P10635); assay: Inhibition of human recombinant CYP2D6 after 20 mins by LC/MS/MS analysis; assay type: ADME
# Chain of Cytochrome P450 2D6 (P10635 whole entry): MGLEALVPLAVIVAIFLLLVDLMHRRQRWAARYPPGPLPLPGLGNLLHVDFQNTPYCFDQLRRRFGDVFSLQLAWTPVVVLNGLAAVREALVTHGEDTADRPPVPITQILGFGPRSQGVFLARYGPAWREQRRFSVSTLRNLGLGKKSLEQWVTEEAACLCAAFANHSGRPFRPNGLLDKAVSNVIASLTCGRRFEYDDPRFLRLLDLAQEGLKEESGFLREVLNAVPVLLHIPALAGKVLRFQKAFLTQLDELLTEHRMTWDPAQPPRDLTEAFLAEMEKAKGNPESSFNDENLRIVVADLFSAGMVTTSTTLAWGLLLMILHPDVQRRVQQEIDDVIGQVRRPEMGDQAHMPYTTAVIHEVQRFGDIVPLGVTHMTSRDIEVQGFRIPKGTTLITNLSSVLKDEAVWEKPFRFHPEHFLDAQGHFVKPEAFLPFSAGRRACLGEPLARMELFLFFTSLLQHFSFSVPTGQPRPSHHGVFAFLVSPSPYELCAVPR
# [7] = target: T2, Cytochrome P450 1A2 (Homo sapiens, UniProt P05177); assay: Inhibition of human recombinant CYP1A2 after 20 mins by LC/MS/MS analysis; assay type: ADME
# T2 sequence (P05177 whole entry): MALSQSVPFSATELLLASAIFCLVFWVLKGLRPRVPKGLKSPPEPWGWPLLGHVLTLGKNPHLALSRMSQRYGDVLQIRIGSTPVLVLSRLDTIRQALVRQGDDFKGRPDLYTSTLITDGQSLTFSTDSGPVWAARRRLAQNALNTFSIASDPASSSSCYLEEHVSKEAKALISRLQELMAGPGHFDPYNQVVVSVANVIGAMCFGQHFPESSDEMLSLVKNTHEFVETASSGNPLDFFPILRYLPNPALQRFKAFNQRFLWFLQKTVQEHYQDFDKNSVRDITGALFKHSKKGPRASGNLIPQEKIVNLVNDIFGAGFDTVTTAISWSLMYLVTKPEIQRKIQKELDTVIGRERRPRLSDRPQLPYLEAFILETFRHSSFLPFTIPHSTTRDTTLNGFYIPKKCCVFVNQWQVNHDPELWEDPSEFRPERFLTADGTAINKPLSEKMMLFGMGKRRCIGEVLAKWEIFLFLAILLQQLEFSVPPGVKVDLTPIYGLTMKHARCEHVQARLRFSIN
# [8] = system: K562; assay: Cytotoxicity against human K562 cells after 48 hrs by CellTiter-Glo assay; assay type: functional, cell-based; details: K562, 48 h
# [9] = system: SW-620; assay: Cytotoxicity against human SW620 cells after 48 hrs by CellTiter-Glo assay; assay type: functional, cell-based; details: SW-620, 48 h
# [10] = system: A549; assay: Cytotoxicity against human A549 cells after 48 hrs by CellTiter-Glo assay; assay type: functional, cell-based; details: A549, 48 h
# [11] = system: Mus musculus; assay: Toxicity in nude mouse xenografted with human A431 cells assessed as weight loss at 200 mg/kg/day, po qd after 12 days; assay type: organism-based, A-431; set-up: route oral; details: in vivo, 288 h
# In short: (§1)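 A431 xenograft; dosing began once tumours reached 50–150 mm³. Mice randomized, n = 6/group, given test agent, gefitinib reference or vehicle by oral gavage once daily at 200 mg/kg/day. Body weight and tumour volume recorded twice weekly; mortality and weight loss noted over treatment (tumour mass read on days 0, 4, 7, 10, 12).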
# [12] = system: Mus musculus; assay: Toxicity in nude mouse xenografted with human A431 cells assessed as mortality at 200 mg/kg/day, po qd after 12 days; assay type: organism-based, A-431; set-up: route oral; details: in vivo, 288 h; in short: as §1
# [13] = system: A-431; assay: animal or person; assay type: functional, Homo sapiens; details: Mus musculus, A-431, 288 h, route oral, read-out: TGI
# [14] = system: Mus musculus; assay: Oral bioavailability in BALB/c mouse at 10 mg/kg; assay type: ADME, organism-based; details: in vivo
# In short: (§2)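 Mice (12 per treatment group) received a single dose, either intravenously at 3 mg/kg or orally at 10 mg/kg. Plasma exposure was followed over 24 h to derive AUC(0–24 h) in μM·min, t1/2 and tmax in min, and Cmax in μM. Oral bioavailability (F%) was derived from the oral versus i.v. data.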
# [15] = Cmax in BALB/c mouse at 10 mg/kg, po; assay type: ADME, organism-based; set-up: dose 10 mg/kg, route oral; details: in vivo; in short: as §2
# [16] = Cmax in BALB/c mouse at 3 mg/kg, iv; assay type: ADME, organism-based; set-up: dose 3 mg/kg, route intravenous; details: in vivo; in short: as §2
# [17] = Tmax in BALB/c mouse at 10 mg/kg, po; assay type: ADME, organism-based; set-up: dose 10 mg/kg, route oral; details: in vivo; in short: as §2
# [18] = Tmax in BALB/c mouse at 3 mg/kg, iv; assay type: ADME, organism-based; set-up: dose 3 mg/kg, route intravenous; details: in vivo; in short: as §2
# [19] = Half life in BALB/c mouse at 10 mg/kg, po; assay type: ADME, organism-based; set-up: dose 10 mg/kg, route oral; details: in vivo; in short: as §2
# [20] = system: Mus musculus; assay: AUC (0 to 24 hrs) in BALB/c mouse at 10 mg/kg, po; assay type: ADME, organism-based, Plasma; set-up: time < 24 hr, dose 10 mg/kg, route oral; details: in vivo; in short: as §2
# [21] = Half life in BALB/c mouse at 3 mg/kg, iv; assay type: ADME, organism-based; set-up: dose 3 mg/kg, route intravenous; details: in vivo; in short: as §2
# [22] = system: Mus musculus; assay: AUC (0 to 24 hrs) in BALB/c mouse at 3 mg/kg, iv; assay type: ADME, organism-based, Plasma; set-up: time < 24 hr, dose 3 mg/kg, route intravenous; details: in vivo; in short: as §2
# [23] = target: Voltage-gated inwardly rectifying potassium channel KCNH2 (Homo sapiens, UniProt Q12809); assay: Inhibition of human ERG channel by patch clamp assay
# Chain of Voltage-gated inwardly rectifying potassium channel KCNH2 (Q12809 whole entry): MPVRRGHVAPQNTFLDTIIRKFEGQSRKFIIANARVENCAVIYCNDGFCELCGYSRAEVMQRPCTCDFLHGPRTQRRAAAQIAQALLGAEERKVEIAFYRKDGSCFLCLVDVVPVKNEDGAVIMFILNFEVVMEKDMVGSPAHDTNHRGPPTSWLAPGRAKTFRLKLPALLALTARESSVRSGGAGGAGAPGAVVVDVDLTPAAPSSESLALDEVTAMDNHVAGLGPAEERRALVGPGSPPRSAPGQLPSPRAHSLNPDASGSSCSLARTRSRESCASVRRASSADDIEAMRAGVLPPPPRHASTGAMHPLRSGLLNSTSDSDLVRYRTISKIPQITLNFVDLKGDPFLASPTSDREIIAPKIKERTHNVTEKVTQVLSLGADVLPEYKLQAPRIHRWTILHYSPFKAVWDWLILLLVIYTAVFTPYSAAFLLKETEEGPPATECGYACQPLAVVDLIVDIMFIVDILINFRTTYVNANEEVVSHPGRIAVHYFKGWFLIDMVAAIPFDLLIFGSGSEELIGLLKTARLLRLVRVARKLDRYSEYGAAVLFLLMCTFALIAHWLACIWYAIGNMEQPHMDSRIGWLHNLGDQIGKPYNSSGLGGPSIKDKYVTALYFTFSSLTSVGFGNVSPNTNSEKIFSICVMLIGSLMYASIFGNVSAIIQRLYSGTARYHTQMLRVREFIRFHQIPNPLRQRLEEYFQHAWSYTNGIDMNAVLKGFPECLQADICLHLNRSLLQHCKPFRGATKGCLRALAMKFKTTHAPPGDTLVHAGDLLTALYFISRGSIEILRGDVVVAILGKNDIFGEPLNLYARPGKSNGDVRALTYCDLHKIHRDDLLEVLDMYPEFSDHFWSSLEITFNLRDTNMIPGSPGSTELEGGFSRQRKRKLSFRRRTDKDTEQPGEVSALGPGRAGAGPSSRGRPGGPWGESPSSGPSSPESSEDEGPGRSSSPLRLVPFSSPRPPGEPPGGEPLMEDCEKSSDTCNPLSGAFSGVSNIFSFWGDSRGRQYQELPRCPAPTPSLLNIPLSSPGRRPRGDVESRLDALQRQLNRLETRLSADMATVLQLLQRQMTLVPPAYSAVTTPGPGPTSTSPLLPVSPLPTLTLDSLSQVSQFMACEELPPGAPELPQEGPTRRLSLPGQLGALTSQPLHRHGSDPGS
# [24] = target: T1, Epidermal growth factor receptor; details: A-431, at 1 µM
Compound,inhibition [3],IC50 [4] [µM],IC50 [5] [µM],IC50 [6] [µM],IC50 [7] [µM],IC50 [8] [µM],IC50 [9] [µM],IC50 [10] [µM],Activity [11],Activity [12],further results
Fc1ccc(Nc2ncnc3cc4c(cc23)NCCO4)cc1Cl,,,,,,,,,,,Ratio IC50 [1]: 20000; IC50 [2]: 0.00129 µM
CN(C)C/C=C/C(=O)N1CCOc2cc3ncnc(Nc4ccc(OCc5cccc(F)c5)c(Cl)c4)c3cc21,Active,> 10,> 10,> 10,> 10,> 10,6.2,> 10,,,
CN(C)C/C=C/C(=O)N1CCOc2cc3ncnc(Nc4ccc(F)c(Cl)c4)c3cc21,Active,> 10,> 10,> 10,> 10,> 10,25.4,> 10,Non-toxic,Non-toxic,inhibition in vivo at 200 mg/kg/day [13]: 66.8%; F [14]: 26.1%; Cmax [15]: 360 nM; Cmax [16]: 290 nM; Tmax [17]: 0.75 h; Tmax [18]: 2 min; half-life [19]: 9.13 h; AUC [20]: 133 µM·min; half-life [21]: 12.7 h; AUC [22]: 25.4 µM·min; IC50 [23]: > 10 µM; inhibition [24]: Active
COc1cc2ncnc(Nc3ccc(F)c(Cl)c3)c2cc1OCCCN1CCOCC1 [GEFITINIB],,,,,,,,,Non-toxic,Non-toxic,
